Source: ChEMBL document CHEMBL1123658, “1-(2-pyridinyl)piperazine derivatives with antianaphylactic, antibronchospastic, and mast cell stabilizing activities” (J Med Chem, 1987)

How the values were obtained:
[1] = test system: Rattus norvegicus; assay: Inhibition of mast cell degranulation was assessed in female albino rats at a dose of 23 umol/kg iv; type: functional
[2] = test system: Cavia porcellus; assay: Antibronchospatic activity determined by histamine stimulated bronchospasm inhibition in guinea pigs after(i.v.) administration; type: functional, Bronchiole
Procedure, shortened: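 Guinea pigs, Konzett–Rössler preparation. Bronchospasm was induced with histamine. Compound was given iv (1 mL/kg) 1 min before the agonist, dissolved in saline or saline with slight excess HCl or CH3SO3H (pH 3.5–4). Three doses were tested in duplicate, chosen to give 20–90% inhibition. ID75 was read graphically from log dose–response curves.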

[3] = test system: Rattus norvegicus; assay: Rat PCA Test(50% inhibition of spot areas)in the female albino rats after (ip) administration in 10% aqueous acacia gum; value ranges from 42-79; type: functional; details: read-out: ID50 (the source's name)
Procedure, shortened: (§1)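 Female albino rats (200–250 g) received intradermal ventral injections of rat anti-egg-albumin antiserum; donors were raised with egg albumin im plus H. pertussis ip, and serum was taken at 12 days. 24 h later, compound was given ip in 10% acacia gum (10 mL/kg), 10 rats/group. Challenge 30 min later was iv 0.3% egg albumin plus 1% Evans blue. Blued areas were measured 30 min after challenge.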

[4] = test system: Rattus norvegicus; assay: Rat PCA Test(50% inhibition of spot areas)in the female albino rats after oral administration in 10% aqueous acacia gum; value ranges from 99-191; type: functional; details: read-out: ID50 (the source's name)
Procedure, shortened: (§2)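 Female rats (200-250 g) were passively sensitized by ventral intradermal anti-egg-albumin antiserum. This was raised in rats by intramuscular 1% egg albumin plus ip H. pertussis vaccine, with serum taken at 12 days. After 24 h, groups of 10 were dosed orally with compound or vehicle (10 mL/kg). At 60 min, iv challenge used 0.3% egg albumin with 1% Evans blue. Blued areas were measured after 30 min.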

[5] = In vivo toxic effect was determined in mouse after oral administration with 10% aqueous acacia gum; value ranges from 1.75-2.99; type: toxicity, organism-based
Procedure, shortened: (§3)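 Female albino mice, 20-30 g. Compound given orally as solution or suspension in 10% aqueous acacia gum, 10 animals per dose. Deaths recorded over 7 days.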

[6] = In vivo toxic effect was determined in mouse after intraperitoneal administration with 10% aqueous acacia gum; value ranges from 0.30-0.61; type: toxicity, organism-based; details: ip
Procedure, shortened: (§4)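 Female albino mice (20-30 g), 10 animals per dose, dosed intraperitoneally with compound in solution or suspension; compounds tested as salts unless noted. Mortality was recorded over 7 days.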

[7] = test system: Rattus norvegicus; assay: Inhibition of mast cell degranulation was assessed in female albino rats at a dose of 48 umol/kg iv; type: functional
[8] = test system: Rattus norvegicus; assay: Rat PCA Test(50% inhibition of spot areas)in the female albino rats after (ip) administration in 10% aqueous acacia gum; value ranges from […]; type: functional; details: read-out: ID50 (the source's name); procedure, shortened: as §1
[9] = test system: Rattus norvegicus; assay: Rat PCA Test(50% inhibition of spot areas)in the female albino rats after oral administration in 10% aqueous acacia gum; type: functional; details: read-out: ID50 (the source's name); procedure, shortened: as §2
[10] = In vivo toxic effect was determined in mouse after intraperitoneal administration with 10% aqueous acacia gum; value ranges from 0.55-1.17; type: toxicity, organism-based; details: ip; procedure, shortened: as §4
[11] = In vivo toxic effect was determined in mouse after oral administration with 10% aqueous acacia gum; value ranges from 0.69-1.33; type: toxicity, organism-based; procedure, shortened: as §3
[12] = test system: Rattus norvegicus; assay: Inhibition of mast cell degranulation was assessed in female albino rats at a dose of 26 umol/kg iv; type: functional
[13] = test system: Rattus norvegicus; assay: Rat PCA Test(50% inhibition of spot areas)in the female albino rats after (ip) administration in 10% aqueous acacia gum; value ranges from 34-42; type: functional; details: read-out: ID50 (the source's name); procedure, shortened: as §1
[14] = In vivo toxic effect was determined in mouse after intraperitoneal administration with 10% aqueous acacia gum; value ranges from 0.61-0.99; type: toxicity, organism-based; details: ip; procedure, shortened: as §4
[15] = In vivo toxic effect was determined in mouse after oral administration with 10% aqueous acacia gum; value ranges from 0.77-1.28; type: toxicity, organism-based; procedure, shortened: as §3
[16] = test system: Rattus norvegicus; assay: Rat PCA Test(50% inhibition of spot areas)in the female albino rats after (ip) administration in 10% aqueous acacia gum; value ranges from 213-612; type: functional; details: read-out: ID50 (the source's name); procedure, shortened: as §1
[17] = In vivo toxicity in mouse after oral administration with 10% aqueous acacia gum; type: organism-based; procedure, shortened: as §3
[18] = In vivo toxic effect was determined in mouse after intraperitoneal administration with 10% aqueous acacia gum; value ranges from 0.88-1.56; type: toxicity, organism-based; details: ip; procedure, shortened: as §4
[19] = test system: Rattus norvegicus; assay: Inhibition of mast cell degranulation was assessed in female albino rats at a dose of 35 umol/kg iv; type: functional
[20] = test system: Rattus norvegicus; assay: Rat PCA Test(50% inhibition of spot areas)in the female albino rats after (ip) administration in 10% aqueous acacia gum; value ranges from 115-142; type: functional; details: read-out: ID50 (the source's name); procedure, shortened: as §1
[21] = test system: Rattus norvegicus; assay: Rat PCA Test(50% inhibition of spot areas)in the female albino rats after (ip) administration in 10% aqueous acacia gum;Value ranges from(44-250); type: functional; details: read-out: ID50 (the source's name)
Procedure, shortened: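 Antiserum came from female rats given 1% egg albumin in 0.9% NaCl intramuscularly plus Haemophilus pertussis vaccine (2 × 10^10 organisms) intraperitoneally, and was collected 12 days later. Recipient rats (200-250 g) got it intradermally at a ventral site. After 24 h, groups of 10 received vehicle or compound ip. At 30 min they were challenged iv with 0.3% egg albumin plus 1% Evans blue. Blued skin areas were measured 30 min later.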

[22] = test system: Mus musculus; assay: In vivo toxic effect was determined in mouse after intraperitoneal administration with 10% aqueous acacia gum; NA means poorly absorbed; type: toxicity, organism-based; details: ip; procedure, shortened: as §4
[23] = test system: Rattus norvegicus; assay: Rat PCA Test(50% inhibition of spot areas)in the female albino rats after (ip) administration in 10% aqueous acacia gum; value ranges from 206-307; type: functional; details: read-out: ID50 (the source's name); procedure, shortened: as §1
[24] = In vivo toxic effect was determined in mouse after intraperitoneal administration with 10% aqueous acacia gum; value ranges from 3.43-5.07; type: toxicity, organism-based; details: ip; procedure, shortened: as §4
[25] = test system: Rattus norvegicus; assay: Inhibition of mast cell degranulation was assessed in female albino rats at a dose of 22 umol/kg iv; type: functional
[26] = test system: Rattus norvegicus; assay: Rat PCA Test(50% inhibition of spot areas)in the female albino rats after (ip) administration in 10% aqueous acacia gum; value ranges from 23-40; type: functional; details: read-out: ID50 (the source's name); procedure, shortened: as §1
[27] = test system: Rattus norvegicus; assay: Rat PCA Test(50% inhibition of spot areas)in the female albino rats after oral administration in 10% aqueous acacia gum; value ranges from 88-129; type: functional; details: read-out: ID50 (the source's name); procedure, shortened: as §2
[28] = In vivo toxic effect was determined in mouse after intraperitoneal administration with 10% aqueous acacia gum; value ranges from 0.53-0.97; type: toxicity, organism-based; details: ip; procedure, shortened: as §4
[29] = In vivo toxic effect was determined in mouse after oral administration with 10% aqueous acacia gum; value ranges from 0.66-1.27; type: toxicity, organism-based
[30] = test system: Rattus norvegicus; assay: Inhibition of mast cell degranulation was assessed in female albino rats at a dose of 31 umol/kg iv; type: functional
[31] = test system: Rattus norvegicus; assay: Rat PCA Test(50% inhibition of spot areas)in the female albino rats after oral administration in 10% aqueous acacia gum; value ranges from 72-115; type: functional; details: read-out: ID50 (the source's name); procedure, shortened: as §2
[32] = test system: Rattus norvegicus; assay: Rat PCA Test(50% inhibition of spot areas)in the female albino rats after (ip) administration in 10% aqueous acacia gum; value ranges from 11-48; type: functional; details: read-out: ID50 (the source's name); procedure, shortened: as §1
[33] = In vivo toxic effect was determined in mouse after intraperitoneal administration with 10% aqueous acacia gum; value ranges from 0.92-1.65; type: toxicity, organism-based; details: ip; procedure, shortened: as §4
[34] = In vivo toxic effect was determined in mouse after oral administration with 10% aqueous acacia gum; value ranges from 0.92-1.78; type: toxicity, organism-based; procedure, shortened: as §3

Cl.Cl.O=C(CCN1CCN(c2ccccn2)CC1)Nc1cccc([N+](=O)[O-])c1
inhibition in vivo at 23 µmol/kg [1]: 87%
ID75 [2]: 0.37 µM/kg
ED50 [3]: 58 µmol/kg
ED50 [4]: 137 µmol/kg
LD50 [5]: 2070 µmol/kg
LD50 [6]: 420 µmol/kg

Cl.Cl.O=C(CCN1CCN(c2ccccn2)CC1)Nc1ccc(Cl)cc1
inhibition in vivo at 48 µmol/kg [7]: 0%
ED50 [8]: 43 µmol/kg
ED50 [9]: > 96 µmol/kg
LD50 [10]: 620 µmol/kg
LD50 [11]: 960 µmol/kg

CCOc1ccc(NC(=O)CCN2CCN(c3ccccn3)CC2)cc1.Cl.Cl
inhibition in vivo at 26 µmol/kg [12]: 0%
ID75 [2]: 0.14 µM/kg
ED50 [13]: 37 µmol/kg
LD50 [14]: 690 µmol/kg
LD50 [15]: 920 µmol/kg

C=CCOC(=O)CCN1CCN(c2ccccn2)CC1.Cl.Cl
ED50 [16]: 330 µmol/kg
ED50 [9]: 11.5 µmol/kg
LD50 [17]: > 8610 µmol/kg
LD50 [18]: 1030 µmol/kg

CCOC(=O)C(=O)Nc1ccc(NC(=O)CCN2CCN(c3ccccn3)CC2)cc1
inhibition in vivo at 35 µmol/kg [19]: 7%
ID75 [2]: 0.23 µM/kg
ED50 [20]: 127 µmol/kg
LD50 [17]: > 7050 µmol/kg

Cl.Cl.NC(=O)c1ccc(NC(=O)CCN2CCN(c3ccccn3)CC2)cc1
ID75 [2]: 0.3 µM/kg
ED50 [21]: 124 µmol/kg
ED50 [9]: > 212 µmol/kg
LD50 [17]: > 6400 µmol/kg
LD50 [22]: Not Active

COC(=O)CCN1CCN(c2ccccn2)CC1.Cl
ID75 [2]: 3.5 µM/kg
ED50 [23]: 252 µmol/kg
LD50 [24]: 4020 µmol/kg

CCOC(=O)c1ccc(NC(=O)CCN2CCN(c3ccccn3)CC2)cc1.Cl.Cl
inhibition in vivo at 22 µmol/kg [25]: 83%
ID75 [2]: 0.17 µM/kg
ED50 [26]: 30 µmol/kg
ED50 [27]: 107 µmol/kg
LD50 [28]: 660 µmol/kg
LD50 [29]: 920 µmol/kg

Nc1ccc(NC(=O)CCN2CCN(c3ccccn3)CC2)cc1
inhibition in vivo at 31 µmol/kg [30]: 84%
ID75 [2]: 0.02 µM/kg
ED50 [31]: 91 µmol/kg
ED50 [32]: 23 µmol/kg
LD50 [33]: 1110 µmol/kg
LD50 [34]: 1290 µmol/kg
